# TPT1 inhibitor – Candida albicans TPT1 enzyme inhibitors, primary screen, biochemical, fluorescence polarization; recombinant caTPT1, FP RNA substrate dephosphorylation; inhibition, % at 5 µM; 300,000 tested, 0.81% active; AID 1962, 2009;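 active means inhibition above the mean of all tested compounds plus 3 SD, set per screening campaign, cut at about 24% in these data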
# CSN deneddyl inh – inhibitors of CSN-mediated cullin deneddylation, primary screen, biochemical, fluorescence polarization, uHTS; inhibition, % at 12.5 µM; Purified CSN, SCF-Nedd8-OG deneddylation; 360,000 tested, 0.38% active; COP9 signalosome complex subunit 5 (Homo sapiens), Q92905;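 active means pattern-corrected inhibition above about 35%, with an unprinted fluorescence ratio check between 0.5 and 1.5, limit read from the data, passing the limit was not always enough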
# Target sequence (Q92905 whole entry, looked up, one chain of several): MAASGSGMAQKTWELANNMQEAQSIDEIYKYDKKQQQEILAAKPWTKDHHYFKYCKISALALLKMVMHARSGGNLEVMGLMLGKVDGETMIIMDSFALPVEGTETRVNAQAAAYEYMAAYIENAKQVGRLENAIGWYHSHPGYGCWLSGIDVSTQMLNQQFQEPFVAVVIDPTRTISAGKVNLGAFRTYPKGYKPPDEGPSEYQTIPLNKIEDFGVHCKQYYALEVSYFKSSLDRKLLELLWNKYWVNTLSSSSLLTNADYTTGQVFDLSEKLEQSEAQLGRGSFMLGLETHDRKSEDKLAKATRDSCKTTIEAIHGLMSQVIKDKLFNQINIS
#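 Test system: Human Csn5 produced in HEK293T cells | Compound: 12.5 µM single point | Times: 90 min, room temperature | Signal: Fluorescence polarization readout | Read-out basis: % inhibition of substrate cleavage by Csn5 | Controls: no-enzyme wells high, enzyme-with-substrate wells low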
# HNF4A DNA FP – change in binding of human HNF4A to DNA, primary screen, biochemical, fluorescence polarization, FITC-DNA; 1 h; activity change, % at 10 µM; 360,000 tested, 0.3% active; in the data active means activity change above about 30%, passing the limit was not always enough
# NR1D1 modulator – modulators of Rev-erb alpha DNA binding, primary screen, biochemical, FITC-DNA, fluorescence polarization, uHTS; Nuclear receptor subfamily 1 group D member 1 (Homo sapiens), P20393; Rev-erbα–FITC-DNA binding, 90 min; activity, % at 10 µM; 370,000 tested, 0.79% active; AID 1259318, 2017;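 active means activity above about 14%, limit read from the data; passing the limit was not always enough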
# caTPT1 confirm – Candida albicans TPT1 inhibitors, confirmation, biochemical, fluorescence polarization, triplicate; recombinant caTPT1, RNase T1 coupled; shares compounds with TPT1 inhibitor; 2,400 tested, 74% active; inhibition, % at 5 µM;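 active means inhibition above the primary screen limit, the mean inhibition of all tested compounds plus 3 SD, cut at about 25% in these data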
# RNase T1 counter – RNase T1 inhibitors, counter-screen for TPT1 inhibitor project, biochemical, fluorescence polarization | inhibition, % at 5 µM | RNase T1 cleavage, 1536-well | AID 2153, 2009 | shares compounds with TPT1 inhibitor | 2,400 tested, 83% active;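 active means inhibition above the solvent-only control well mean plus 3 SD, limit set per screening run, cut at about 23% in these data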;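 further: inhibitors block cleavage so intact labeled substrate keeps polarization high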
# Target sequence (P00651 whole entry, looked up): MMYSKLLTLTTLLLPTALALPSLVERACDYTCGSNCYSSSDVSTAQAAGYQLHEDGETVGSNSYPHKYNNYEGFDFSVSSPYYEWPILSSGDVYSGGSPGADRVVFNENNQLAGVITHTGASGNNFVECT
# CSN deneddyl val – Csn5 deneddylation inhibitors, confirmation, biochemical, fluorescence polarization, single concentration, SCF-Nedd8OG substrate | shares compounds with CSN deneddyl inh | Csn5 deneddylation of SCF-Nedd8OG, 90 min | inhibition, % at 16.6 µM | 540 tested, 62% active | AID 720654, 2013; in the data active means inhibition above about 50%
# MMP-2 counter – MMP-2 protease inhibition counter-screen, confirmation, counter-screen for CSN deneddylation inhibitor project, biochemical, fluorescence, single concentration. shares compounds with CSN deneddyl inh. recombinant MMP-2, FRET substrate fluorescence, 60 min. inhibition, % at 16.6 µM. 540 tested, 33% active;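 active means corrected plate-normalized z-score of 5 or more, or -5 or less, or inhibition of 15% or more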
# Thrombin cntr – thrombin (bovine) inhibition, counter-screen for CSN hits. shares compounds with CSN deneddyl inh. bovine thrombin cleavage of Ub4-pepOG, fluorescence polarization. inhibition, % at 16.6 µM. 540 tested, 49% active. AID 720656;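 active means inhibition at or above a set limit, with a fluorescence interference ratio between 0.5 and a set maximum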
# HNF4a DNA conf – change in HNF4A binding to DNA, retest, confirmation, biochemical, fluorescence polarization, FITC-DNA; 210 tested, 99% active; shares compounds with HNF4A DNA FP; activity change, % at 12.5 µM; 1 h; AID 1224897, 2016; call rule not given here
# Hits are given with their value; i = inactive; nt = no result given. This is a sample that favours compounds with a hit; in the whole collection about 1.7% have one here.
SMILES,TPT1 inhibitor,CSN deneddyl inh,HNF4A DNA FP,NR1D1 modulator,caTPT1 confirm,RNase T1 counter,HNF4a DNA conf,others
CN(C)c1ccc(-c2sc(Nc3ccccc3)n[n+]2-c2ccc(F)cc2)cc1,35,i,69,i,93,98,80,
CCn1c(SCc2nc3sc(C(=O)O)c(C)c3c(=O)[nH]2)nnc1-c1ccc(Cl)cc1,i,i,i,i,nt,nt,nt,
CN1CCN(c2ccc3sc(-n4ccc5ccccc54)nc3c2)CC1,nt,i,i,i,nt,nt,nt,
CCSc1n[nH]c(=O)n1C,nt,nt,nt,i,nt,nt,nt,
O=C(CCN1C(=O)/C(=C/c2ccc(Cl)cc2)SC1=S)Nc1cccc(C(=O)O)c1,i,i,i,i,nt,nt,nt,
O=C(O)c1cccc(-n2cccc2/C=C2/NC(=O)N(c3ccc(Cl)cc3)C2=O)c1,nt,i,i,i,nt,nt,nt,
C=CCN1C(=O)/C(=C/c2ccc(O)cc2)S/C1=N/c1nccs1,73,44,45,i,93,92,69,
CC(C)C[C@H](NC(=O)C1CC1)C(=O)N1CCC[C@H]1C(=O)NCc1ccccc1,nt,nt,nt,i,nt,nt,nt,
CCOC(=O)CN1C(=O)S/C(=C/C=C/c2ccc(N(C)C)cc2)C1=O,87.2,39.7,45.7,i,86.6,88.4,nt,CSN deneddyl val=61.9;MMP-2 counter=-44.1;Thrombin cntr=65.6
O=[N+]([O-])c1ccc(/C=C/C2=NN(c3ccccc3)C(c3ccco3)C2)cc1 (centres undefined),70.4,64.1,83.2,i,64.1,66.3,nt,CSN deneddyl val=107.2;MMP-2 counter=i;Thrombin cntr=i
N#Cc1cccc(Cn2ccc3ccc(-c4ccc5ccn(Cc6ccccc6)c5c4)cc32)c1,nt,nt,nt,i,nt,nt,nt,
COc1cc(/C=C2\N=C3CCCCCN3C2=O)ccc1O,50,57,47,i,69,73,76,
N#C/C(=C\c1ccc(O)cc1)c1nc2ccccc2o1,101.6,47.6,57.1,i,113.9,115.7,nt,CSN deneddyl val=114.0;MMP-2 counter=i;Thrombin cntr=38.9
CN1C2=N[C@@H](c3ccc4c(c3)OCO4)CC(=O)N2/C(=C\c2ccccc2)[C@@H]1c1ccccc1,nt,nt,nt,i,nt,nt,nt,
CCCN1CCc2c(sc(NC(=O)c3ccc(S(=O)(=O)N(C)c4ccccc4)cc3)c2C(=O)NC)C1,104.3,42.4,66.5,i,110.5,117.5,nt,CSN deneddyl val=179.5;MMP-2 counter=i;Thrombin cntr=i
COC(=O)Cn1cnc2c(NC(=O)c3ccccc3)ncnc21,nt,nt,nt,i,nt,nt,nt,
CN1CCc2c(sc(NC(=O)c3ccc(S(=O)(=O)N4CCCC4)cc3)c2C(N)=O)C1,116,i,36,i,133,134,32,
COC(=O)[C@]12C[C@H](CC(=O)N3CCCCC3)C(=O)N(Cc3ccco3)C1=C[C@H](C1CCCC1)O[C@@H]2C,nt,nt,nt,i,nt,nt,nt,
COc1ccc(NC(=O)CN(C)C(=O)CSc2nc3ccccc3s2)cc1,36,i,43,i,36,45,46,
CN1C(=O)/C(=C\C=C2/CCCN2C)N(C)C1=S,60,i,62,i,88,102,93,
COc1ccc(Cn2cc(CN3[C@@H](c4ccccc4)COc4cc(Br)ccc4S3(=O)=O)nn2)cc1,nt,nt,nt,i,nt,nt,nt,
COc1ccc2cc(C(N)=O)/c(=N\NC(=O)c3ccccc3)oc2c1,i,i,i,i,nt,nt,nt,
CCOC(=O)Nc1ccc2c(c1)[C@]1(CC(=O)N(CC(C)C)C1c1ccccc1)C(=O)N2C (some centres undefined),nt,nt,nt,i,nt,nt,nt,
FC(F)(F)C(F)(F)C(F)(F)C(F)(F)C(F)(F)C(F)(F)C(F)(F)C(F)(F)Br,nt,nt,nt,i,nt,nt,nt,
CCN(CC)c1ccc(C=Nc2cccc(S(=O)(=O)N3CCOCC3)c2)c(O)c1,nt,i,i,i,nt,nt,nt,
SMILES,TPT1 inhibitor,CSN deneddyl inh,HNF4A DNA FP,NR1D1 modulator,caTPT1 confirm,RNase T1 counter,HNF4a DNA conf,others
CN(C(=O)COC(=O)c1ccc([N+](=O)[O-])cc1N)c1ccccc1,84,42,43,i,75,82,92,
Cn1cccc1/C=C1\SC(=S)N(NC(=O)c2ccccc2O)C1=O,78.6,55.1,101.4,i,86.7,101.1,nt,CSN deneddyl val=94.9;MMP-2 counter=i;Thrombin cntr=47.5
Cc1sc2nc(CSc3nnnn3-c3ccc(Cl)cc3)[nH]c(=O)c2c1C,31,i,38,i,40,49,33,
CCCN(CCC)CC(O)Cn1cc(/C=C/C(=O)c2ccccc2)c2ccccc21 (centres undefined),nt,i,i,i,nt,nt,nt,
COC(=O)c1cc2c(c3c4cc(F)ccc4n(S(=O)(=O)c4ccc(C)cc4)c13)C(=O)N(Cc1ccccc1)C2,nt,nt,nt,i,nt,nt,nt,
Cc1ccc(-n2nc3c(N4CCC(C(=O)N5CCC(C(N)=O)CC5)CC4)nnc(C)c3c2C)cc1,35,i,49,i,40,48,48,
C/C(=N/NC(=O)c1cc(-c2cccc([N+](=O)[O-])c2)n[nH]1)c1cccc(O)c1,i,i,i,i,nt,nt,nt,
Nc1nnc(SCc2nc3scc(-c4ccccc4)c3c(=O)[nH]2)s1,36,i,45,i,41,54,56,
Cc1ccc2nc(/C(C#N)=C/c3ccc(O)c(O)c3)[nH]c2c1,55.8,58.6,i,i,77.0,84.3,nt,CSN deneddyl val=50.3;MMP-2 counter=i;Thrombin cntr=61.8
COc1ccc(C(C(=O)N(C)C2CCCC2)N(Cc2ccc(F)cc2)C(=O)c2ncn[nH]2)cc1OC (centres undefined),nt,nt,nt,i,nt,nt,nt,
Cc1ccc(-c2nnc(N3CCCCC3)c3ccccc23)cc1,i,i,i,i,nt,nt,nt,
CC1=Nc2ccccc2/C1=C/c1nc(-c2ccc(C)s2)oc1O,166,i,55,i,179,170,74,
COC(=O)[C@H]1[C@H]2C[C@@H]3c4[nH]c5cc(OC)ccc5c4CCN3C[C@H]2C[C@@H](OC(=O)c2ccc(N)cc2)[C@@H]1OC,62,i,43,i,86,91,65,
CC(=O)Nc1ccc(S(=O)(=O)NCc2nc(-c3cccc(C)c3)no2)cc1,41,i,62,i,73,80,64,

# Screens (PubChem)
